Experiments:
Type in all cases: cell-based
[1] = target: T1, Calcium release-activated calcium channel protein 1 (Homo sapiens, UniProt Q96D31); experiment: Inhibition of […] Orai1-medited store operated calcium entry in human MDA-MB-231 cells at 100 uM pretreated for 15 mins followed by BAPTA addition by PBX dye based FLIPR assay relative to control
Outline: (§1)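 MDA-MB-231 cells seeded 2×10^3/well and used 3 days later. Loaded 1 h at 37 °C with 2 µM PBX calcium dye, 5% signal enhancer and 500 µM probenecid in PSS, pH 7.3. Compound pretreated 15 min at room temperature. Then 500 µM BAPTA, 10 µM CPA, and 0.5 mM CaCl2 700 s after CPA. Read-out: peak 2 height as % inhibition vs DMSO. 95% CI, n = 4.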
Target sequence in this assay (Q96D31 whole entry, looked up): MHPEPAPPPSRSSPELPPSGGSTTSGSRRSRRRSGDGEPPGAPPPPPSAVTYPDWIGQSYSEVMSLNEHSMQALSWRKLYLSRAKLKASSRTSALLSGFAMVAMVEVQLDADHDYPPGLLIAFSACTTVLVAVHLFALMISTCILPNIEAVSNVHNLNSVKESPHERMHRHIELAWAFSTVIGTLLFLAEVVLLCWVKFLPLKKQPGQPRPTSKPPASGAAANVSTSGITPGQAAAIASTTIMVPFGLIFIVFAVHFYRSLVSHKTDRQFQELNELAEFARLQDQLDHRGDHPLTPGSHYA

MDA-MB-231 = experiment: Inhibition of endoplasmic reticulum calcium channel in human MDA-MB-231 cells assessed as reduction in endoplasmic reticulum intracellular calcium release at 100 uM pretreated for 15 mins followed by SERCA inhibitor CPA addition measured after 700 secs by PBX dye based FLIPR assay relative to control
Outline: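 Same MDA-MB-231 PBX-dye FLIPR protocol: 15 min compound pretreatment at room temperature, then BAPTA (500 µM) and CPA (10 µM) to deplete ER stores. Peak 1 height after CPA addition (ER Ca2+ release) expressed as % inhibition relative to the DMSO control. Excitation 470–495 nm, emission 515–575 nm.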

[2] = target: T1, Calcium release-activated calcium channel protein 1; experiment: Inhibition of […] Orai1-medited store operated calcium entry in human MDA-MB-231 cells pretreated for 15 mins followed by BAPTA addition by PBX dye based FLIPR assay; outline: as §1
Target sequence in this assay (Q96D31 whole entry): as the sequence (Q96D31 whole entry, looked up) above

| SMILES | inhibition [1] [%] | inhibition (MDA-MB-231) [%] | IC50 [2] [µM] |
| --- | --- | --- | --- |
| O=C(Cc1ccccc1)N1N=C(c2ccccc2[N+](=O)[O-])CC1(O)C(F)(F)F (configuration not stated) | 40 | < 10 |  |
| Cc1cccc(C2=NN(C(=O)Cc3cccc(Cl)c3)C(O)(C(F)(F)F)C2)c1 (configuration not stated) |  | < 10 | 75 |
| O=C(Cc1ccccc1)N1N=C(c2cccc(Cl)c2)CC1(O)C(F)(F)F (configuration not stated) |  | < 10 | 48 |
| COc1ccccc1CC(=O)N1N=C(c2cccc(C)c2)CC1(O)C(F)(F)F (configuration not stated) | 50 | < 10 |  |
| O=C(Cc1ccccc1)N1N=C(c2cccc([N+](=O)[O-])c2)CC1(O)C(F)(F)F (configuration not stated) |  | < 10 | 89 |
| COc1ccc(CC(=O)N2N=C(c3ccccc3C)CC2(O)C(F)(F)F)cc1 (configuration not stated) | 30 | < 10 |  |
| CC(=O)Nc1ccc(C2=NN(C(=O)Cc3ccccc3)C(O)(C(F)(F)F)C2)cc1 (configuration not stated) | < 10 | < 10 |  |
| O=C(Cc1ccccc1)N1N=C(c2cccc(F)c2F)CC1(O)C(F)(F)F (configuration not stated) | 80 | < 10 | 55 |
| N#Cc1cccc(C2=NN(C(=O)Cc3ccccc3)C(O)(C(F)(F)F)C2)c1 (configuration not stated) | < 10 | < 10 |  |
| O=C(Cc1ccccc1)N1N=C(c2ccccc2)CC1(O)C(F)(F)F (configuration not stated) | < 10 | < 10 |  |
| COc1cccc(OC)c1C1=NN(C(=O)Cc2ccccc2)C(O)(C(F)(F)F)C1 (configuration not stated) | < 10 | < 10 |  |
| O=C(Cc1ccccc1)N1N=C(c2ccc([N+](=O)[O-])cc2)CC1(O)C(F)(F)F (configuration not stated) | < 10 | < 10 |  |
| Cc1cccc(CC(=O)N2N=C(c3ccccc3C)CC2(O)C(F)(F)F)c1 (configuration not stated) |  | < 10 | 42 |
| O=C(Cc1ccccc1)N1N=C(c2cccnc2)CC1(O)C(F)(F)F (configuration not stated) | < 10 | < 10 |  |
| O=C(Cc1ccccc1)N1N=C(c2ccccc2Cl)CC1(O)C(F)(F)F (configuration not stated) |  | 50 | 33 |
| O=C(Cc1ccccc1)N1N=C(c2ccc(Cl)cc2)CC1(O)C(F)(F)F (configuration not stated) | < 10 | < 10 |  |
| Cc1ccc(C2=NN(C(=O)Cc3ccccc3)C(O)(C(F)(F)F)C2)cc1 (configuration not stated) | < 10 | < 10 |  |
| COc1cccc(CC(=O)N2N=C(c3ccccc3C)CC2(O)C(F)(F)F)c1 (configuration not stated) | 60 | < 10 |  |
| Cc1ccccc1C1=NN(C(=O)Cc2ccc(Cl)cc2)C(O)(C(F)(F)F)C1 (configuration not stated) |  | < 10 | 47 |
| COc1cccc(CC(=O)N2N=C(c3cccc(C)c3)CC2(O)C(F)(F)F)c1 (configuration not stated) |  | < 10 | 32 |

| SMILES | inhibition [1] [%] | inhibition (MDA-MB-231) [%] | IC50 [2] [µM] |
| --- | --- | --- | --- |
| O=C(Cc1ccccc1)N1N=C(c2cc(Cl)ccc2Cl)CC1(O)C(F)(F)F (configuration not stated) | 60 | < 10 | 54 |
| O=C(Cc1ccccc1)N1N=C(c2ccccn2)CC1(O)C(F)(F)F (configuration not stated) | 20 | < 10 |  |
| Cc1ccccc1C1=NN(C(=O)Cc2ccccc2Cl)C(O)(C(F)(F)F)C1 (configuration not stated) |  | < 10 | 40 |
| Cc1cccc(C2=NN(C(=O)COc3ccccc3)C(O)(C(F)(F)F)C2)c1 (configuration not stated) | < 10 | < 10 |  |
| N#Cc1ccc(C2=NN(C(=O)Cc3ccccc3)C(O)(C(F)(F)F)C2)cc1 (configuration not stated) | < 10 | < 10 |  |
| Cc1ccccc1C1=NN(C(=O)Cc2cccc(Cl)c2)C(O)(C(F)(F)F)C1 (configuration not stated) |  | < 10 | 79 |
| O=C(Cc1ccccc1)N1N=C(c2c(F)cccc2F)CC1(O)C(F)(F)F (configuration not stated) | < 10 | < 10 |  |
| Cc1cccc(C2=NN(C(=O)Cc3ccccc3Cl)C(O)(C(F)(F)F)C2)c1 (configuration not stated) |  | < 10 | 42 |
| O=C(Cc1ccccc1)N1N=C(c2ccccc2Br)CC1(O)C(F)(F)F (configuration not stated) |  | < 10 | 30 |
| Cc1ccc(CC(=O)N2N=C(c3cccc(C)c3)CC2(O)C(F)(F)F)cc1 (configuration not stated) |  | < 10 | 42 |
| Cc1ccccc1C1=NN(C(=O)CC2CCCCC2)C(O)(C(F)(F)F)C1 (configuration not stated) | < 10 | < 10 |  |
| O=C(Cc1ccccc1)N1N=C(c2cccc(C(F)(F)F)c2)CC1(O)C(F)(F)F (configuration not stated) |  | < 10 | 29 |
| O=C(Cc1ccccc1)N1N=C(c2cccc(OCCN3CCOCC3)c2)CC1(O)C(F)(F)F (configuration not stated) | 50 | 50 |  |
| Cc1ccc(CC(=O)N2N=C(c3ccccc3C)CC2(O)C(F)(F)F)cc1 (configuration not stated) |  | < 10 | 55 |
| O=C(Cc1ccccc1)N1N=C(c2ccccc2OC(F)(F)F)CC1(O)C(F)(F)F (configuration not stated) | < 10 | < 10 |  |
| COc1ccc(CC(=O)N2N=C(c3cccc(C)c3)CC2(O)C(F)(F)F)cc1 (configuration not stated) |  | < 10 | 33 |
| O=C(Cc1ccccc1)N1N=C(c2ccc(Cl)cc2Cl)CC1(O)C(F)(F)F (configuration not stated) | 60 | < 10 | 58 |
| Cc1ccccc1C1=NN(C(=O)c2ccccc2)C(O)(C(F)(F)F)C1 (configuration not stated) | 20 | < 10 |  |
| COc1ccc(C2=NN(C(=O)Cc3ccccc3)C(O)(C(F)(F)F)C2)cc1 (configuration not stated) | < 10 | < 10 |  |
| Cc1cccc(C2=NN(C(=O)Cc3ccccc3C)C(O)(C(F)(F)F)C2)c1 (configuration not stated) | < 10 | < 10 |  |

| SMILES | inhibition [1] [%] | inhibition (MDA-MB-231) [%] | IC50 [2] [µM] |
| --- | --- | --- | --- |
| O=C(Cc1ccccc1)N1N=C(c2cccc(OC(F)(F)F)c2)CC1(O)C(F)(F)F (configuration not stated) | 50 | < 10 |  |
| COc1ccccc1C1=NN(C(=O)Cc2ccccc2)C(O)(C(F)(F)F)C1 (configuration not stated) | 25 | < 10 |  |
| Cc1ccccc1CC(=O)N1N=C(c2ccccc2C)CC1(O)C(F)(F)F (configuration not stated) | 20 | < 10 |  |
| Cc1cccc(C2=NN(C(=O)CC3CCCCC3)C(O)(C(F)(F)F)C2)c1 (configuration not stated) | < 10 | < 10 |  |
| O=C(Cc1ccccc1)N1N=C(c2cccc(Br)c2)CC1(O)C(F)(F)F (configuration not stated) |  | < 10 | 47 |
| Cc1cccc(CC(=O)N2N=C(c3cccc(C)c3)CC2(O)C(F)(F)F)c1 (configuration not stated) |  | < 10 | 45 |
| O=C(Cc1ccccc1)N1N=C(c2ccc(OC(F)(F)F)cc2)CC1(O)C(F)(F)F (configuration not stated) | < 10 | < 10 |  |
| O=C(Cc1ccccc1)N1N=C(c2ccc(Br)cc2)CC1(O)C(F)(F)F (configuration not stated) | < 10 | < 10 |  |
| O=C(Cc1ccccc1)N1N=C(C(F)(F)F)CC1(O)c1ccccc1[N+](=O)[O-] (configuration not stated) | 30 | 20 |  |
| Cc1ccccc1C1=NN(C(=O)COc2ccccc2)C(O)(C(F)(F)F)C1 (configuration not stated) |  | < 20 | 105 |
| Cc1cccc(C2=NN(C(=O)Cc3ccc(Cl)cc3)C(O)(C(F)(F)F)C2)c1 (configuration not stated) |  | < 10 | 60 |
| O=C(Cc1ccccc1)N1N=C(c2ccccc2F)CC1(O)C(F)(F)F (configuration not stated) | 30 | < 10 |  |
| Cc1ccccc1C1(O)CC(C(F)(F)F)=NN1C(=O)CC1CCCCC1 (configuration not stated) | 20 | < 10 |  |
| Cc1cccc(C2=NN(C(=O)Cc3ccccc3)C(O)(C(F)(F)F)C2)c1 (configuration not stated) |  | < 10 | 36 |
| O=C(Cc1ccccc1)N1N=C(c2ccc3c(c2)CCCC3)CC1(O)C(F)(F)F (configuration not stated) | 50 | < 10 | 89 |
| Cc1cccc(C2=NN(C(=O)c3ccccc3)C(O)(C(F)(F)F)C2)c1 (configuration not stated) | 30 | < 10 |  |
| O=C(Cc1ccccc1)N1N=C(c2ccc(F)cc2)CC1(O)C(F)(F)F (configuration not stated) | < 10 | < 10 |  |
| Cc1cccc(C2(O)CC(C(F)(F)F)=NN2C(=O)c2ccccc2)c1 (configuration not stated) | < 10 | < 10 |  |
| COc1ccccc1CC(=O)N1N=C(c2ccccc2C)CC1(O)C(F)(F)F (configuration not stated) | 60 | < 10 |  |
